Measured values from ChEMBL document CHEMBL4513216, “Probing the Open Global Health Chemical Diversity Library for Multistage-Active Starting Points for Next-Generation Antimalarials” (ACS Infect Dis, 2020).

Assay: Toxicity liver stage against HepG2, at 10uM
Format: cell-based
Parameters: test concentration 10 uM, cell line HepG2-A16-CD81EGFP
Settings: human, HepG2-A16-CD81EGFP cells; read-out: INHIBITION
Outline: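 Uninfected HepG2-A16-CD81EGFP cells, 3 × 10^3 per well, 1536-well, plated on prespotted compound at 10 μM final, parasite-free screening media added to match infected plates; puromycin 10 μM positive, DMSO 0.5% negative; run in parallel with 48 h PbLuc assay at 37 °C, 5% CO2; viability by CellTiter-Glo luminescence, normalized to controls.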

SMILES | cytotoxicity at 10 µM [%]
COc1ccc2c(ccn2CCC(=O)O)c1 | 15.4
CCN1C(=O)CC(N(C)Cc2nc3ccccc3c(=O)[nH]2)C1=O (configuration not stated) | 2.06
CN1C[C@H]2CN(C(=O)c3ccc4c(c3)OCO4)CCN2C1=O | -0.434
O=C1NC[C@H]2CN(C3CCOCC3)CCN12 | -1.95
COc1ccccc1N1CCN(C(=O)CCn2ccc(C)n2)CC1 | -3.24
Cc1ccc(NC(=O)c2ccc(=O)n(CC(=O)NC3CCCC3)n2)cc1 | -3.63
O=C(NCC1CC1)c1cc(Br)cnc1N1CCCCC1 | 3.1
CC(C)C1Nc2ccccc2C(=O)N1CC(=O)Nc1nc2c(s1)CCC2 (configuration not stated) | 2.31
Cc1nnc(NC(=O)CCc2c(C)nn3cnnc3c2C)s1 | -1.7
O=C(NCC1(CO)CC1)c1ccccc1F | 9.99
COc1ccc(S(=O)(=O)NCCC(O)c2cccs2)c(C)c1 (configuration not stated) | -1.13
CCSc1ccccc1C(=O)NCCn1nc(-n2cncn2)ccc1=O | -5.65
Cc1ccc(C(=O)N2CCc3ncc(Cn4cccn4)n3CC2)o1 | 2.31
COc1ccc(CNC(=O)c2cc3c(nc2O)CCC(C)C3)cc1 (configuration not stated) | -6.1
CN1CCN(C(=O)Cn2nc(C(F)(F)F)c(Br)c2C2CC2)CC1 | -8.5
CCn1nccc1CNC(=O)C1CCCCC1 | -0.488
CCc1nc(Nc2cccc(C(=O)NC)c2)c2c(n1)c(C)nn2CC | 1.41
Oc1ccc(Cl)cc1CNCc1ccccc1C(F)(F)F | 2.67
COc1cc(CC2CC(C(N)=O)=NO2)cc2c1OCO2 (configuration not stated) | 5.32
Cc1nn(C)c2cnn(C(C)C(=O)NCc3cccnc3)c12 (configuration not stated) | 9.77
c1cncc(CN2CCCCC2c2ccc(Nc3cnccn3)nc2)c1 (configuration not stated) | 4.41
COCCC(=O)N1C[C@@H](O)[C@H](N2CCN(c3ccccc3)CC2)C1 | 0.046
CN1CCN(CC2(O)CCN(C(=O)CCc3ccccc3F)C2)CC1 (configuration not stated) | -2

SMILES | cytotoxicity at 10 µM [%]
COc1ccc2c(c1)c(-c1nc(N(C)C)ncc1CN)cn2C | 7.43
Cc1nnc(C2CCN(c3ccccc3)CC2)o1 | 8.84
CN1CCC(c2cccc(C(=O)N(C)C)n2)CC1 | 4.53
CCC(=O)N1CCC(Cc2cnc(Nc3cnccn3)cn2)CC1 | -2.19
COc1cc2cc3c(nc2cc1OC)OCCN(Cc1ccco1)C3 | -0.116
Cc1csc(Nc2cc(C3CCCCN3C)nc(C)n2)n1 (configuration not stated) | 4.73
COc1ccc2c(O)c(NC(=O)NCC3CC3)cnc2c1 | -0.799
CC(C)NC(=O)CCNC(=O)c1c(Br)c2ccccc2n1C | 8.59
COCCN(CCOC)C(=O)c1sc(C)nc1C | 2.16
CCOc1ccccc1C(=O)Nc1cccc(C[S+](C)[O-])c1C (configuration not stated) | -4.35
CC(=O)Nc1ccc(SCC(O)COCc2ccccc2)cc1 (configuration not stated) | 1.87
Cc1nc2cc(=O)[nH]n2c(C)c1CC(=O)NC(C)C | 11.3
CC(=O)N1CCCC(c2nc(-c3ccccc3)c[nH]2)C1 (configuration not stated) | 6.48
CNS(=O)(=O)CC(=O)NC(c1cc(C)sc1C)C(C)C (configuration not stated) | 0.918
CCc1nc(CCNc2ncccc2S(N)(=O)=O)sc1C | -3.23
Cn1cc(CC2CC(=O)N(Cc3ccc(OC(F)F)cc3)C2=O)cn1 (configuration not stated) | 6.6
CCOc1ccc(NCC(=O)NCC(=O)N2CCCC2)c(C(F)(F)F)c1 | -12.8
O=C(NCCCn1nc2ccccn2c1=O)NC(C1CC1)C1CC1 | 2.74
Cc1ccc(C2CN(Cc3cnc(-c4cccnc4)s3)CCO2)o1 (configuration not stated) | -10.9
NC(=O)NC(=O)CCn1ccc(-c2ccc(F)cc2)n1 | 4.19
CC(O)CN1CCC(CN(C)CC(=O)NC(C)C)CC1 (configuration not stated) | -2.32
COc1ccc(CCCN(C)C(=O)c2cc(Cl)c[nH]2)cc1OC | -1.24
O=C1CCCN1CC1CCCCN1C(=O)Nc1cccc(F)c1 (configuration not stated) | -1.8

SMILES | cytotoxicity at 10 µM [%]
CC(C)N(CC(N)=O)Cc1cccc(Br)c1 | -6.93
CN1CCOC(C(=O)N2CCOC3(CCCC3)C2)C1 (configuration not stated) | 7.28
CCCC(NC(=O)c1cc(C)ccc1C)c1nnn[nH]1 (configuration not stated) | -9.11
CCC(CNC(=O)c1ccc(Br)o1)N1CCc2ccccc2C1 (configuration not stated) | -20.5
O=C(NCc1cccc(F)c1)N1CCc2ncnc(NC3CC3)c2CC1 | -105
CS(=O)(=O)N1CCO[C@@H]2CN(C(=O)Cc3cccs3)CC[C@@H]2C1 | -108
Cc1nc(N2CCOCC2)nc2c1CN(CC(=O)N(C)C)CC2 | -101
CS(=O)(=O)N1CCC(N2CCCC2c2ccccn2)CC1 (configuration not stated) | -7.65
O=C(NCC1CCCO1)c1cc(COc2ccccc2F)[nH]n1 (configuration not stated) | 10.8
CCOCCCNC(=O)C1CCC(=O)N(CCc2ccc(Cl)cc2)C1 (configuration not stated) | -0.591
CCOC(=O)CCNC(=O)N1CCCC(CNC(=O)c2cccs2)C1 (configuration not stated) | 0.712
Cc1ccc(C(C(=O)NCCc2nc(C)cc(=O)[nH]2)N(C)C)cc1 (configuration not stated) | 1.92
Cc1cc(NCc2nnc3n2CCCCC3)n2nc(C)c(C)c2n1 | 5.66
Cc1nonc1N1CCN(Cc2nc(CC3CC3)no2)CC1 | 9.34
CCNc1ncc(C(=O)N(C)Cc2nc3ccccc3n2C)cn1 | 6.09
CCn1cc(SCC(=O)N2CCCC(O)(CO)C2)c2ccccc21 (configuration not stated) | 6.37
CC(C)(O)CCc1ccc(C(=O)N2CCN(CCS(C)(=O)=O)CC2)cc1 | -0.686
CCN(CC)CCNCc1cc(O)c2cc(C)ccc2n1 | 0.749
CSCC(=O)N1CCc2c(cnc(C)c2-c2noc(-c3cscn3)n2)C1 | 0.86
CCCc1cc(NC2CCN(Cc3ccccn3)CC2)n2nccc2n1 | -3.91
CCc1ccc(CN2CCN(C(=O)C(C)C)[C@@H]3CS(=O)(=O)C[C@@H]32)cc1 | 2.11
O=C1CCCN1CCC1CCN(C2CCC3(CCNCC3)CC2)CC1 | 10.9
c1cncc(Cc2nnc3n2CCN(CC2CCCNC2)CC3)c1 (configuration not stated) | 2.1

SMILES | cytotoxicity at 10 µM [%]
Cc1nn(C)c(C)c1C(C(=O)O)N1CCc2ccccc2C1 (configuration not stated) | -0.492
CCc1cn[nH]c1C1CCN(C(=O)c2cc(C#N)c(=O)[nH]c2C)CC1 | 2.39
CC(C)=Cc1c(-c2ccccc2)ncn1CCN(C)S(C)(=O)=O | -0.334
Cc1c[nH]c(CN(C)C(C(=O)O)c2c(F)cccc2Cl)n1 (configuration not stated) | -41.7
Cc1cnc(N2CCN(C)CC2)nc1-c1ccnn1C | 6.3
Cn1ccnc1CN1CCCC(CO)(CCc2ccccc2)C1 (configuration not stated) | -3.36
Cn1ncc2c(NCC(=O)N3CCNCC3)nc(C(C)(C)C)nc21 | -10.6
Cc1cccc(N2CCC3(CCCN3Cc3cnn(C)c3C)CC2)n1 | -2.35
CCOc1ncccc1C(=O)N1CCCC(c2nccn2CCOC)C1 (configuration not stated) | -9.12
CC(C)CN1CCCn2nc(CNC(=O)CCN)cc2C1 | -20.5
O=C1OC2(CCNCC2)CN1CC(=O)N1CCCC1c1ccco1 (configuration not stated) | -14.6
Cc1nc(CN2CCC(N(C)Cc3nnc(C4CC4)n3C)C2)oc1C (configuration not stated) | -16.1
Cc1cc(CNc2cccc(Cl)c2C)no1 | -2.4
CCN1CCN(Cc2nc(CC(C)C)no2)CC1 | -23
Cc1cc(C)c2c(c1)C(NCc1c(C)nn(C)c1N(C)C)CCO2 (configuration not stated) | -4.07
Cc1nc(CSCCC(=O)NCc2ccc(-n3cncn3)nc2)cs1 | -27.2
Cc1cc(C2CCCN(CCCS(N)(=O)=O)C2)n[nH]1 (configuration not stated) | -20.1
CN(Cc1cccnc1)C(=O)NC1CCN(Cc2ccccn2)CC1 | -18.2
Cc1ccc(NC2CCN(C(=O)c3cccnc3O)CC2)nn1 | -27.6
CN1CCCN(C(=O)NCCNc2ncccn2)CC1 | -16.7
c1coc(-c2nc(CN3CCCC(Cn4cncn4)C3)cs2)c1 (configuration not stated) | -12
Cc1nc(-c2ccccc2)n(CC(=O)NC(C)(C)C)n1 | -16
Cc1ccc(N2CCCC(NCc3cccc4c3OCO4)C2)nn1 (configuration not stated) | -16.4

SMILES | cytotoxicity at 10 µM [%]
CCCNC(=O)CNc1ccc(C(=O)N2CCCCC2C)cc1C (configuration not stated) | -7.67
CCNc1cc2c(nn1)CCN(C(=O)Cc1noc3ccccc13)C2 | -7.42
CCc1ccc(S(=O)(=O)Nc2cc(C(=O)O)c(F)cc2F)s1 | -7.44
Cc1cc(C)cc(NC(=O)CN2CCCC(n3cncn3)C2)c1 (configuration not stated) | -9.93
Cc1nnc2n1CCN(Cc1csc(CC(=O)N(C)C)n1)C2 | -7.08
CC(Cc1ccco1)NC(=O)Nc1ccc(N2CCOCC2)nc1 (configuration not stated) | 0.813
Cc1cnn(CC2CN(c3cnc4ccccc4n3)CCO2)c1 (configuration not stated) | 2.02
O=C1CCc2cc(-c3csc(CCN4CCCC4=O)n3)ccc2N1 | -6.64
Cc1cccc(C(=O)N2C[C@@H]3OCCN(c4ncccn4)[C@@H]3C2)n1 | 0.523
CN(C)CCOCc1nnc2n1CCN(Cc1ccco1)CC2 | 2.19
COCCN1CCC2(CC1)CC(c1cccnc1)CO2 (configuration not stated) | -3.21
c1cncc(OCc2nnn3c2CN(Cc2ccsc2)CCC3)c1 | -4.34
O=C(Cc1ccsc1)N1C[C@@H]2CN(Cc3ccoc3)CCO[C@@H]2C1 | -1.73
COc1ccc(CN2Cc3nnn(C)c3C(COCCN(C)C)C2)cc1 (configuration not stated) | 5.26
Cc1noc(C)c1CN1C[C@@H]2CCCO[C@@H]2[C@H](Nc2ccccn2)C1 | 5.44
CC[C@@H]1N(Cc2nccs2)CCC[C@]12CCC(=O)N2CCOC | 2.49
COCCN1C(=O)C[C@H]2[C@H]1CCN2Cc1ccc(OC)cc1 | 1.47
CC1N(c2cnn(C)c2)C(=O)COC12CCN(Cc1ccco1)CC2 (configuration not stated) | 1.2
O=C(C1CCC1)N1C2CCC(O)(CC2)C1CN1CCOCC1 (configuration not stated) | -1.63
C=c1ncsc1=C1NN=C(C2CCCN2C(=O)CCn2cccn2)O1 (configuration not stated) | 2.29
